Reference: ChEMBL document CHEMBL3751743, “Synthesis and anti-cancer screening of novel heterocyclic-(2H)-1,2,3-triazoles as potential anti-cancer agents” (Medchemcomm, 2015)

Legend:
Format in all cases: functional
[1] = Cytotoxicity against human DU145 cells after 48 hrs by SRB assay; details: DU-145, 48 h
Summary of the method: (§1)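 NCI-60 five-dose screen: compounds dissolved in DMSO/H2O, tested at five 10-fold dilutions (10^-4 to 10^-8 M) for 48 h. Growth measured by sulforhodamine B optical density at time zero and after 48 h drug or vehicle exposure. Percentage growth calculated relative to control. GI50 is the molar concentration giving 50% reduction in net cell growth versus day-0 cell numbers.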

[2] = system: MCF7; assay: Cytotoxicity against human MCF7 cells after 48 hrs by SRB assay; details: MCF7, 48 h; summary of the method: as §1
[3] = system: MDA-MB-231; assay: Cytotoxicity against human MDA-MB-231 cells after 48 hrs by SRB assay; details: MDA-MB-231, 48 h; summary of the method: as §1
[4] = Cytotoxicity against human Hs 578T cells after 48 hrs by SRB assay; summary of the method: as §1
[5] = Cytotoxicity against human BT549 cells after 48 hrs by SRB assay; details: BT-549, 48 h; summary of the method: as §1
[6] = system: T47D; assay: Cytotoxicity against human T47D cells after 48 hrs by SRB assay
Summary of the method: (§2)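 NCI-60 five-dose screen. Compounds dissolved in DMSO/H2O and tested at five 10-fold dilutions (10^-4 to 10^-8 M) for 48 h. Growth read by sulforhodamine B optical density at time zero and after 48 h of exposure to compound or vehicle. Percent growth calculated against control. GI50 is the molar concentration giving 50% reduction in net cell growth relative to cell number on day 0.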

[7] = system: MDA-MB-468; assay: Cytotoxicity against human MDA-MB-468 cells after 48 hrs by SRB assay; details: MDA-MB-468, 48 h; summary of the method: as §1
[8] = system: CCRF-CEM; assay: Cytotoxicity against human CCRF-CEM cells after 48 hrs by SRB assay; summary of the method: as §1
[9] = Cytotoxicity against human HL-60(TB) cells after 48 hrs by SRB assay; details: HL-60, 48 h; summary of the method: as §1
[10] = system: K562; assay: Cytotoxicity against human K562 cells after 48 hrs by SRB assay; details: K562, 48 h; summary of the method: as §1
[11] = Cytotoxicity against human MOLT4 cells after 48 hrs by SRB assay; details: MOLT-4, 48 h; summary of the method: as §1
[12] = Cytotoxicity against human RPMI8226 cells after 48 hrs by SRB assay; details: RPMI-8226, 48 h; summary of the method: as §1
[13] = system: A549; assay: Cytotoxicity against human A549 cells after 48 hrs by SRB assay; details: A549, 48 h; summary of the method: as §1
[14] = system: EKVX; assay: Cytotoxicity against human EKVX cells after 48 hrs by SRB assay
Summary of the method: (§3)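 NCI-60 five-dose screen: compounds in DMSO/H2O tested at 10^-4 to 10^-8 M (10-fold steps) for 48 h. Cell mass read by sulforhodamine B optical density at time zero and after exposure to compound or vehicle. GI50 is the concentration giving 50% reduction in net cell growth relative to day-0 cell numbers.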

[15] = Cytotoxicity against human HOP62 cells after 48 hrs by SRB assay; details: HOP-62, 48 h; summary of the method: as §3
[16] = Cytotoxicity against human HOP92 cells after 48 hrs by SRB assay; details: HOP-92, 48 h; summary of the method: as §1
[17] = system: NCI-H226; assay: Cytotoxicity against human NCI-H226 cells after 48 hrs by SRB assay; details: NCI-H226, 48 h; summary of the method: as §1
[18] = system: NCI-H23; assay: Cytotoxicity against human NCI-H23 cells after 48 hrs by SRB assay; details: NCI-H23, 48 h; summary of the method: as §1
[19] = system: NCI-H460; assay: Cytotoxicity against human NCI-H460 cells after 48 hrs by SRB assay; details: NCI-H460, 48 h; summary of the method: as §1
[20] = system: NCI-H522; assay: Cytotoxicity against human NCI-H522 cells after 48 hrs by SRB assay; details: NCI-H522, 48 h; summary of the method: as §1
[21] = Cytotoxicity against human COLO205 cells after 48 hrs by SRB assay; details: COLO 205, 48 h; summary of the method: as §1
[22] = Cytotoxicity against human HCC2998 cells after 48 hrs by SRB assay; details: HCC 2998, 48 h; summary of the method: as §1
[23] = Cytotoxicity against human HCT116 cells after 48 hrs by SRB assay; details: HCT-116, 48 h; summary of the method: as §1
[24] = Cytotoxicity against human HCT15 cells after 48 hrs by SRB assay; details: HCT-15, 48 h; summary of the method: as §1
[25] = system: HT-29; assay: Cytotoxicity against human HT-29 cells after 48 hrs by SRB assay; details: HT-29, 48 h; summary of the method: as §1
[26] = system: KM12; assay: Cytotoxicity against human KM12 cells after 48 hrs by SRB assay; details: KM12, 48 h; summary of the method: as §1
[27] = Cytotoxicity against human SW620 cells after 48 hrs by SRB assay; details: SW-620, 48 h; summary of the method: as §1
[28] = Cytotoxicity against human SF268 cells after 48 hrs by SRB assay; details: SF-268, 48 h; summary of the method: as §1
[29] = Cytotoxicity against human SF295 cells after 48 hrs by SRB assay; details: SF-295, 48 h; summary of the method: as §1
[30] = Cytotoxicity against human SF539 cells after 48 hrs by SRB assay; details: SF-539, 48 h; summary of the method: as §1
[31] = Cytotoxicity against human SNB19 cells after 48 hrs by SRB assay; details: SNB-19, 48 h; summary of the method: as §1
[32] = system: U-251; assay: Cytotoxicity against human U251 cells after 48 hrs by SRB assay; details: U-251, 48 h; summary of the method: as §2
[33] = Cytotoxicity against human LOXIMVI cells after 48 hrs by SRB assay; details: LOX IMVI; summary of the method: as §1
[34] = system: Malme-3M; assay: Cytotoxicity against human MALME-3M cells after 48 hrs by SRB assay; summary of the method: as §3
[35] = system: M14; assay: Cytotoxicity against human M14 cells after 48 hrs by SRB assay; details: M14, 48 h; summary of the method: as §1
[36] = system: MDA-MB-435; assay: Cytotoxicity against human MDA-MB-435 cells after 48 hrs by SRB assay; details: MDA-MB-435, 48 h; summary of the method: as §1
[37] = system: SK-MEL-2; assay: Cytotoxicity against human SK-MEL-2 cells after 48 hrs by SRB assay; details: SK-MEL-2, 48 h; summary of the method: as §1
[38] = system: SK-MEL-28; assay: Cytotoxicity against human SK-MEL-28 cells after 48 hrs by SRB assay; details: SK-MEL-28, 48 h; summary of the method: as §1
[39] = system: SK-MEL-5; assay: Cytotoxicity against human SK-MEL-5 cells after 48 hrs by SRB assay; details: SK-MEL-5, 48 h; summary of the method: as §1
[40] = Cytotoxicity against human UACC257 cells after 48 hrs by SRB assay; details: UACC-257, 48 h; summary of the method: as §2
[41] = Cytotoxicity against human UACC62 cells after 48 hrs by SRB assay; details: UACC-62, 48 h; summary of the method: as §2
[42] = Cytotoxicity against human IGROV1 cells after 48 hrs by SRB assay; details: IGROV-1, 48 h; summary of the method: as §3
[43] = Cytotoxicity against human OVCAR3 cells after 48 hrs by SRB assay; details: OVCAR-3, 48 h; summary of the method: as §1
[44] = Cytotoxicity against human OVCAR4 cells after 48 hrs by SRB assay; details: OVCAR-4, 48 h; summary of the method: as §1
[45] = Cytotoxicity against human OVCAR5 cells after 48 hrs by SRB assay; details: OVCAR-5, 48 h; summary of the method: as §1
[46] = Cytotoxicity against human OVCAR8 cells after 48 hrs by SRB assay; details: OVCAR-8, 48 h; summary of the method: as §1
[47] = Cytotoxicity against human NCI-ADR-RES cells after 48 hrs by SRB assay; summary of the method: as §1
[48] = Cytotoxicity against human SKOV3 cells after 48 hrs by SRB assay; details: SK-OV-3, 48 h; summary of the method: as §1
[49] = system: 786-0; assay: Cytotoxicity against human 786-0 cells after 48 hrs by SRB assay; details: 786-0, 48 h; summary of the method: as §1
[50] = system: A498; assay: Cytotoxicity against human A498 cells after 48 hrs by SRB assay; details: A498, 48 h; summary of the method: as §1
[51] = system: ACHN; assay: Cytotoxicity against human ACHN cells after 48 hrs by SRB assay; summary of the method: as §1
[52] = Cytotoxicity against human Caki1 cells after 48 hrs by SRB assay; details: CAKI-1, 48 h; summary of the method: as §1
[53] = Cytotoxicity against human RXF393 cells after 48 hrs by SRB assay; details: RXF 393, 48 h; summary of the method: as §1
[54] = system: SN12C; assay: Cytotoxicity against human SN12C cells after 48 hrs by SRB assay; summary of the method: as §1
[55] = Cytotoxicity against human TK10 cells after 48 hrs by SRB assay; details: TK-10, 48 h; summary of the method: as §2
[56] = Cytotoxicity against human UO31 cells after 48 hrs by SRB assay; details: UO-31, 48 h; summary of the method: as §2
[57] = Cytotoxicity against human PC3 cells after 48 hrs by SRB assay; details: PC-3, 48 h; summary of the method: as §1

In the case of `COc1ccc(-c2n[nH]nc2-c2csc3ccccc23)cc1OC`, the GI50 [1] was 3770 nM, the GI50 [2] was 1450 nM and the GI50 [3] was 3210 nM. It also gave a GI50 [4] of 2250 nM, a GI50 [5] of 2170 nM and a GI50 [6] of 2830 nM. It also gave a GI50 [7] of 630 nM, a GI50 [8] of 3290 nM and a GI50 [9] of 1700 nM. For the same compound, the GI50 [10] was 516 nM, the GI50 [11] was 3050 nM and the GI50 [12] was 3640 nM. For the same compound, the GI50 [13] was 4520 nM, the GI50 [14] was 3420 nM and the GI50 [15] was 2180 nM. It also gave a GI50 [16] of 921 nM, a GI50 [17] of 13200 nM and a GI50 [18] of 3940 nM. The GI50 [19] was 3560 nM, the GI50 [20] was 601 nM and the GI50 [21] was 2820 nM. The GI50 [22] was 4210 nM, the GI50 [23] was 2840 nM and the GI50 [24] was 1670 nM. It also gave a GI50 [25] of 2780 nM, a GI50 [26] of 2280 nM and a GI50 [27] of 3090 nM. For the same compound, the GI50 [28] was 3690 nM, the GI50 [29] was 2330 nM and the GI50 [30] was 1840 nM. It also gave a GI50 [31] of 4670 nM, a GI50 [32] of 2190 nM and a GI50 [33] of 3040 nM. The GI50 [34] was 13300 nM, the GI50 [35] was 1950 nM and the GI50 [36] was 337 nM. It also gave a GI50 [37] of 1440 nM, a GI50 [38] of 4630 nM and a GI50 [39] of 2830 nM. The GI50 [40] was 10900 nM, the GI50 [41] was 2770 nM and the GI50 [42] was 4210 nM. It also gave a GI50 [43] of 1940 nM, a GI50 [44] of 6330 nM and a GI50 [45] of 7910 nM. For the same compound, the GI50 [46] was 4240 nM, the GI50 [47] was 2390 nM and the GI50 [48] was 2370 nM. It also gave a GI50 [49] of 3260 nM, a GI50 [50] of 2960 nM and a GI50 [51] of 3940 nM. The GI50 [52] was 3690 nM, the GI50 [53] was 2110 nM and the GI50 [54] was 8800 nM. For the same compound, the GI50 [55] was 2980 nM, the GI50 [56] was 2780 nM and the GI50 [57] was 3080 nM.
